Results reported in ChEMBL document CHEMBL1132108, “Design, synthesis, and activity of a series of pyrrolidine-3-carboxylic acid-based, highly specific, orally active ET(B) antagonists containing a diphenylmethylamine acetamide side chain” (J Med Chem, 1999).
pIC50: −log10 of the molar value.

What was measured:
[1] = target: Endothelin receptor, ET-A/ET-B (Homo sapiens) (UniProt P24530+P25101); assay: Ratio of binding affinity towards human endothelin receptor type A to human endothelin receptor type B (hETA to hETB); format: protein assay
[2] = target: T1, Endothelin receptor type B (Homo sapiens, UniProt P24530); assay: Binding ability determined by the displacement of [125 I]ET-3 from the human Endothelin B receptor
T1 sequence (P24530 whole entry): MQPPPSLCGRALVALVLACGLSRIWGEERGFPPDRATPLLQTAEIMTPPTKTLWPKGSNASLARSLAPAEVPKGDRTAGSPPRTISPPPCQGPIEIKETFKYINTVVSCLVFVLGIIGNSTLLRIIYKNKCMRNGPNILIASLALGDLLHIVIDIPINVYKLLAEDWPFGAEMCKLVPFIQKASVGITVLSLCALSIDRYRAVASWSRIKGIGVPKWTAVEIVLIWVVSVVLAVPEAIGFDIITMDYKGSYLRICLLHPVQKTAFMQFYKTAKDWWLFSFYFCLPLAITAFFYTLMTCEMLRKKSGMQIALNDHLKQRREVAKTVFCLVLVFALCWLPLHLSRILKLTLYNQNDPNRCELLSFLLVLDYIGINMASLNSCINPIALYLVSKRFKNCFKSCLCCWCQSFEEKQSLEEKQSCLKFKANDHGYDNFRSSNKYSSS

Endothelin-1 receptor = target: T2, Endothelin-1 receptor (Homo sapiens, UniProt P25101); assay: Binding ability determined by the displacement of [125I]ET1 from the human endothelin A receptor
T2 sequence (P25101 whole entry): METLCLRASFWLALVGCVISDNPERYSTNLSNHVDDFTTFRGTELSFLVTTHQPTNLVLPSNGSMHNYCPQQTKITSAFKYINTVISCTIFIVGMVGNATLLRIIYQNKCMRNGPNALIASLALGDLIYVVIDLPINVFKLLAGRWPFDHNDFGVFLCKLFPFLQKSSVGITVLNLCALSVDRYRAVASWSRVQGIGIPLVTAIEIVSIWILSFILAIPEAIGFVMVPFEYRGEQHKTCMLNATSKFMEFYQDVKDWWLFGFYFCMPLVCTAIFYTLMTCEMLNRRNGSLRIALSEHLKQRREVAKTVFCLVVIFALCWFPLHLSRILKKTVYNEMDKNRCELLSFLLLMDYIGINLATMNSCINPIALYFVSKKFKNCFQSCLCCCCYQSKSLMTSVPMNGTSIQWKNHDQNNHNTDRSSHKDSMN

[3] = Oral bioavailability; format: ADME, organism-based; settings: eutheria, in vivo
Method in brief: (§1)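 Rats dosed at 5 mg/kg by intravenous injection and by oral gavage. Time course of plasma drug levels compared between the two routes to give half-life and AUC0-∞. Oral bioavailability F is calculated from the two routes.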

[4] = Total drug exposure (5 mg/kg) when administered orally; format: ADME, organism-based; settings: in vivo, po; method in brief: as §1
[5] = Half life (5 mg/kg) when administered intravenously; format: ADME, organism-based; settings: in vivo, iv; method in brief: as §1
[6] = Half life (5 mg/kg) when administered orally; format: ADME, organism-based; settings: in vivo, po; method in brief: as §1
[7] = Total drug exposure (5 mg/kg) when administered intravenously; format: ADME, organism-based; settings: in vivo, iv; method in brief: as §1

COCCOc1ccc([C@H]2[C@H](C(=O)O)[C@@H](c3ccc4c(c3)OCO4)CN2CC(=O)NC(c2ccccc2C)c2ccccc2C)cc1 (stereo in doubt; form 1) [listing 1 of 2 here]
Ratio [1]: 12100

CCCC(NC(=O)CN1C[C@H](c2ccc3c(c2)OCO3)[C@@H](C(=O)O)[C@@H]1c1ccc(OC)cc1)c1ccccc1 (stereo partly specified)
Ratio [1]: 0.51 | pIC50 [2]: 8.14 | pIC50 (Endothelin-1 receptor): 8.43

COc1ccc([C@H]2[C@H](C(=O)O)[C@@H](c3ccc4c(c3)OCO4)CN2CC(=O)NC(c2ccccc2C)c2ccccc2C)cc1
Ratio [1]: 146 | pIC50 [2]: 8.96 | pIC50 (Endothelin-1 receptor): 6.79

COCCOc1ccc([C@H]2[C@H](C(=O)O)[C@@H](c3ccc4c(c3)OCO4)CN2CC(=O)NC(c2ccccc2C)c2ccccc2C)cc1 (stereo in doubt; form 2)
Ratio [1]: 16000

COc1ccc([C@H]2[C@H](C(=O)O)[C@@H](c3ccc4c(c3)OCO4)CN2CC(=O)NC2c3ccccc3-c3ccccc32)cc1
Ratio [1]: 2.05 | pIC50 [2]: 6.22 | pIC50 (Endothelin-1 receptor): 5.91

COc1ccc([C@H]2[C@H](C(=O)O)[C@@H](c3ccc4c(c3)OCO4)CN2CC(=O)NC(c2ccccc2)c2cc(C)ccc2C)cc1 (stereo partly specified)
Ratio [1]: 3.94 | pIC50 [2]: 7.51 | pIC50 (Endothelin-1 receptor): 6.91

COc1ccc([C@H]2[C@H](C(=O)O)[C@@H](c3ccc4c(c3)OCO4)CN2CC(=O)NC(C)c2ccccc2C)cc1 (stereo partly specified)
Ratio [1]: 0.89 | pIC50 [2]: 7.74 | pIC50 (Endothelin-1 receptor): 7.80

COc1ccc([C@H]2[C@H](C(=O)O)[C@@H](c3ccc4c(c3)OCO4)CN2CC(=O)NC(c2ccccc2)C(C)(C)C)cc1 (stereo partly specified)
Ratio [1]: 9.36 | pIC50 [2]: 9.03 | pIC50 (Endothelin-1 receptor): 8.06

Cc1ccccc1C(NC(=O)CN1C[C@H](c2ccc3c(c2)OCO3)[C@@H](C(=O)O)[C@@H]1c1ccc(OCCOC(C)C)cc1)c1ccccc1C (stereo in doubt; form 1)
Ratio [1]: 27200

COCCOc1ccc([C@H]2[C@H](C(=O)O)[C@@H](c3ccc4c(c3)OCO4)CN2CC(=O)NC(c2ccccc2C)c2ccccc2C)cc1.O=C(O)C(F)(F)F (stereo in doubt; form 2)
bioavailability [3]: 8% | AUC [4]: 200 ng·h/mL | half-life [5]: 2.9 h | pIC50 [2]: 8.77 | half-life [6]: 0.55 h | AUC [7]: 2500 ng·h/mL | pIC50 (Endothelin-1 receptor): 4.57

COc1ccc([C@H]2[C@H](C(=O)O)[C@@H](c3ccc4c(c3)OCO4)CN2CC(=O)NC(c2ccccc2)C(C)C)cc1 (stereo partly specified)
Ratio [1]: 0.33 | pIC50 [2]: 8.68 | pIC50 (Endothelin-1 receptor): 9.15

CCc1ccccc1C(NC(=O)CN1C[C@H](c2ccc3c(c2)OCO3)[C@@H](C(=O)O)[C@@H]1c1ccc(OCCOC(C)C)cc1)c1ccccc1C (stereo partly specified)
Ratio [1]: 4320 | pIC50 [2]: 8.48 | pIC50 (Endothelin-1 receptor): 4.85

COc1ccc([C@H]2[C@H](C(=O)O)[C@@H](c3ccc4c(c3)OCO4)CN2CC(=O)NC(c2ccccc2)c2ccccc2)cc1
Ratio [1]: 5.67 | pIC50 [2]: 8.09 | pIC50 (Endothelin-1 receptor): 7.34

COc1ccc([C@H]2[C@H](C(=O)O)[C@@H](c3ccc4c(c3)OCO4)CN2CC(=O)NC(CC(C)C)c2ccccc2)cc1 (stereo partly specified)
Ratio [1]: 4 | pIC50 [2]: 8.47 | pIC50 (Endothelin-1 receptor): 7.87

CCC(NC(=O)CN1C[C@H](c2ccc3c(c2)OCO3)[C@@H](C(=O)O)[C@@H]1c1ccc(OC)cc1)c1ccccc1 (stereo partly specified)
Ratio [1]: 0.38 | pIC50 [2]: 8.59 | pIC50 (Endothelin-1 receptor): 9.00

COc1ccc([C@H]2[C@H](C(=O)O)[C@@H](c3ccc4c(c3)OCO4)CN2CC(=O)NC(c2ccccc2)c2ccccc2C)cc1 (stereo partly specified)
Ratio [1]: 18.7 | pIC50 [2]: 8.47 | pIC50 (Endothelin-1 receptor): 7.20

CCC(CC)C(NC(=O)CN1C[C@H](c2ccc3c(c2)OCO3)[C@@H](C(=O)O)[C@@H]1c1ccc(OC)cc1)c1ccccc1 (stereo partly specified)
Ratio [1]: 2.27 | pIC50 [2]: 8.96 | pIC50 (Endothelin-1 receptor): 8.60

CCCCC(NC(=O)CN1C[C@H](c2ccc3c(c2)OCO3)[C@@H](C(=O)O)[C@@H]1c1ccc(OC)cc1)c1ccccc1 (stereo partly specified)
Ratio [1]: 0.32 | pIC50 [2]: 8.30 | pIC50 (Endothelin-1 receptor): 8.80

COc1ccc([C@H]2[C@H](C(=O)O)[C@@H](c3ccc4c(c3)OCO4)CN2CC(=O)NCC(c2ccccc2)c2ccccc2)cc1
Ratio [1]: 1.84 | pIC50 [2]: 6.97 | pIC50 (Endothelin-1 receptor): 6.70

COCCOc1ccc([C@H]2[C@H](C(=O)O)[C@@H](c3ccc4c(c3)OCO4)CN2CC(=O)NC(c2ccccc2)C(C)(C)C)cc1 (stereo partly specified)
Ratio [1]: 222 | pIC50 [2]: 8.66 | pIC50 (Endothelin-1 receptor): 6.31

COc1ccc([C@H]2[C@H](C(=O)O)[C@@H](c3ccc4c(c3)OCO4)CN2CC(=O)NC(c2ccccc2)(c2ccccc2)c2ccccc2)cc1
Ratio [1]: 0.58 | pIC50 [2]: 6.13 | pIC50 (Endothelin-1 receptor): 6.36

Cc1ccccc1C(NC(=O)CN1C[C@H](c2ccc3c(c2)OCO3)[C@@H](C(=O)O)[C@@H]1c1ccc(OCCOC(C)C)cc1)c1ccccc1C (stereo in doubt; form 2) [listing 1 of 2 here]
Ratio [1]: 23400

Cc1ccccc1C(NC(=O)CN1C[C@H](c2ccc3c(c2)OCO3)[C@@H](C(=O)O)[C@@H]1c1ccc(OCCOC(C)C)cc1)c1ccccc1C.O=C(O)C(F)(F)F (stereo in doubt; form 1)
bioavailability [3]: 24% | AUC [4]: 730 ng·h/mL | half-life [5]: 1.8 h | pIC50 [2]: 8.72 | half-life [6]: 4.8 h | AUC [7]: 3030 ng·h/mL | pIC50 (Endothelin-1 receptor): 4.29

CCc1ccccc1C(NC(=O)CN1C[C@H](c2ccc3c(c2)OCO3)[C@@H](C(=O)O)[C@@H]1c1ccc(OC)cc1)c1ccccc1CC
Ratio [1]: 15.2 | pIC50 [2]: 8.18 | pIC50 (Endothelin-1 receptor): 7.00

COc1ccc([C@H]2[C@H](C(=O)O)[C@@H](c3ccc4c(c3)OCO4)CN2CC(=O)NC(C)c2ccccc2)cc1 (stereo partly specified)
Ratio [1]: 0.28 | pIC50 [2]: 7.70 | pIC50 (Endothelin-1 receptor): 8.26

CCc1ccccc1C(NC(=O)CN1C[C@H](c2ccc3c(c2)OCO3)[C@@H](C(=O)O)[C@@H]1c1ccc(OC)cc1)c1ccccc1C (stereo partly specified)
Ratio [1]: 123 | pIC50 [2]: 8.21 | pIC50 (Endothelin-1 receptor): 6.13

Cc1ccccc1C(NC(=O)CN1C[C@H](c2ccc3c(c2)OCO3)[C@@H](C(=O)O)[C@@H]1c1ccc(OCCOC(C)C)cc1)c1ccccc1C (stereo in doubt; form 2) [listing 2 of 2 here]
pIC50 [2]: 8.48 | pIC50 (Endothelin-1 receptor): 4.11

CC(C)OCCOc1ccc([C@H]2[C@H](C(=O)O)[C@@H](c3ccc4c(c3)OCO4)CN2CC(=O)NC(c2ccccc2)C(C)(C)C)cc1 (stereo partly specified)
Ratio [1]: 454 | pIC50 [2]: 9.15 | pIC50 (Endothelin-1 receptor): 6.49

COc1ccc([C@H]2[C@H](C(=O)O)[C@@H](c3ccc4c(c3)OCO4)CN2CC(=O)NC(Cc2ccccc2)c2ccccc2)cc1 (stereo partly specified)
Ratio [1]: 0.08 | pIC50 [2]: 7.33 | pIC50 (Endothelin-1 receptor): 8.41

COc1ccc([C@H]2[C@H](C(=O)O)[C@@H](c3ccc4c(c3)OCO4)CN2CC(=O)NC(CC(C)(C)C)c2ccccc2)cc1 (stereo partly specified)
Ratio [1]: 26.2 | pIC50 [2]: 8.30 | pIC50 (Endothelin-1 receptor): 6.88

COCCOc1ccc([C@H]2[C@H](C(=O)O)[C@@H](c3ccc4c(c3)OCO4)CN2CC(=O)NC(c2ccccc2C)c2ccccc2C)cc1 (stereo in doubt; form 1) [listing 2 of 2 here]
pIC50 [2]: 8.77 | pIC50 (Endothelin-1 receptor): 4.69
